Bioassay records: PubChem BioAssay, several laboratories
The list is not random: actives were taken first. Their share in the collection is about 1.9%.
Runt-SMMHC FRET = inhibitors of RUNX1 Runt–CBFb-SMMHC binding, primary screen, biochemical, FRET, Cerulean-Runt, Venus-CBFb-SMMHC, uHTS | 0.74% of 220,000 active | Runt-related transcription factor 1 (Homo sapiens) + Core-binding factor subunit beta … | Cerulean-Runt/Venus-CBFb-SMMHC FRET ratio 530/480, 1 h | inhibition, % at 20 µM | AID 1434, 2008;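 active = mean inhibition across duplicate retests at 20 µM reaching about 50%, limit read from the data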;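 note: 0% = DMSO wells and 100% = wells with excess untagged CBFb-SMMHC; inhibitors lower the FRET ratio by blocking Runt binding to CBFb-SMMHC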
Hck-Nef inh = inhibitors of Nef-activated human Hck kinase, primary screen, biochemical, Z-Lyte FRET, 384-well, Hck-YEEI. Recombinant Hck-YEEI plus Nef, Z-Lyte FRET kinase assay. Tyrosine-protein kinase HCK (Homo sapiens), P08631. 0.68% of 220,000 active. inhibition, % at 20 µM;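 active = Hck-Nef kinase inhibition above about 50%, limit read from the data; inactive = inhibition below that limit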;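 note: 0% = DMSO with Hck plus Nef and 100% = Hck alone without Nef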
Target sequence (P08631 whole entry, looked up): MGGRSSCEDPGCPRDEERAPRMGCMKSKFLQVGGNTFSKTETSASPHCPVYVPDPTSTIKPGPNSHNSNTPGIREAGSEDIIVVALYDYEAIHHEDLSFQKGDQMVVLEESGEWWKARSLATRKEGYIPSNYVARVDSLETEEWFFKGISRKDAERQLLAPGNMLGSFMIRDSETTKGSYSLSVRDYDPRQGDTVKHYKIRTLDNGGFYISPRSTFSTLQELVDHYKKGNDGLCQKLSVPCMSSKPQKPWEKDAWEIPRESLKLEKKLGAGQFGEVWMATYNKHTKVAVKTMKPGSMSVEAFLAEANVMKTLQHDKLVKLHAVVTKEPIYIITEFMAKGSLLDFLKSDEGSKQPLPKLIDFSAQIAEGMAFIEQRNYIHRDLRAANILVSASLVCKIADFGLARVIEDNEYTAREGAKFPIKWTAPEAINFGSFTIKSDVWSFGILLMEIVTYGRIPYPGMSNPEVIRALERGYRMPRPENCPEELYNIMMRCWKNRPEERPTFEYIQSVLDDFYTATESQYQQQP
Runt-CBFb FRET = inhibitors of RUNX1 Runt–CBFb binding, primary screen, biochemical, FRET, Cerulean-Runt, Venus-CBFb, uHTS; Runt-related transcription factor 1 (Homo sapiens) + Core-binding factor subunit beta …; Cerulean-Runt/Venus-CBFb FRET ratio 530/480, 1 h; inhibition, % at 20 µM; 0.46% of 220,000 active;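 active = inhibition over about 50% at 20 µM in the single-dose screen, limit read from the data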;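 note: 0% = DMSO wells and 100% = excess unlabeled CBFb competitor control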
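Measured by: fluorescence energy transfer, 422 nm excitation, 530/480 nm emission; Assay system: Cerulean-Runt domain; Medium: Tris pH 7.5 buffer with BSA; Measure: loss of energy transfer signal; Controls: 5 µM unlabeled CBFb as full-inhibition high control; Incubation: protein complex preformed 1 h, compound exposure 1 h, room temperature, dark.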
RanGTP-Imp inh = inhibitors of RanGTP-importin-beta interaction, primary screen, biochemical, FRET, CFP-Ran, YFP-importin-beta, homogeneous; Ran GTPase (GTP-bound) - importin-beta complex; cell-free CFP-Ran/YFP-importin-beta FRET ratio; inhibition, % (concentration not given with the values); 1.1% of 300,000 active; AID 2216, 2009;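 active = more than half of the replicate wells show a fall in the fluorescence ratio signal beyond about 16%, limit read from the data, passing the limit was not always enough; inconclusive = exactly half of the replicate wells pass the set limit; inactive = fewer than half of replicates pass the limit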;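 note: 0% = DMSO wells and 100% = Ran loaded with GDP instead of GTP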
Tb hexokinase = Trypanosoma brucei hexokinase 1 inhibitors, primary screen, biochemical, G6PDH-coupled NADH absorbance, MLSCN library; hexokinase 1 [Trypanosoma brucei]; 0.11% of 220,000 active; inhibition, % at 10 µM; recombinant TbHK1, G6PDH-coupled NADH A340;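 active = inhibition of 50% or more in the single-dose primary screen; inactive = inhibition below 50%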
Active calls of the source: *; ? = inconclusive; . = no result shown; + = active, no number.

SMILES	Runt-SMMHC FRET	Hck-Nef inh	Runt-CBFb FRET	RanGTP-Imp inh	Tb hexokinase
Cc1cccc(NS(=O)(=O)c2ccc(C(=O)N3CCCC3)cc2)c1C	.	.	.	3	.
CCN(c1ccccc1)S(=O)(=O)c1nnc(NC(=O)c2ccccc2OC)s1	.	.	.	19*	.
CCN(CC)CCCN1C=C2C(=O)C(C)(OC(=O)CCc3ccccc3)C(=O)C=C2C=C1c1ccc(C#N)cc1 (stereo not drawn)	51*	18	36	0	-14
Cc1ccc(NC(=O)c2ccc(-n3cncn3)c([N+](=O)[O-])c2)cc1	-2	3	-1	26*	-3
Cn1c2ccccc2c(=O)c2cc(C#Cc3ccc(N)cc3)ccc21	.	.	.	50*	.
O=C(Nc1cccc(C(F)(F)F)c1)c1cc2c(s1)-c1ccccc1OC2	87*	13	45	41*	-9
COc1ccc(N=Cc2nc(-c3ccco3)oc2O)cc1	5	-1	1	20*	-17
CCN1CCc2c(sc(NC(=O)c3ccc(S(=O)(=O)N4CCCC4)cc3)c2C(=O)NC)C1	.	.	.	46*	.
CNC(=S)Nc1cc(OC)c(NC(=O)c2ccco2)cc1OC	-2	25	2	2	-16
CCOC(=O)N1CCc2c(sc3c2C(=O)NC(c2ccccc2)N3)C1 (stereo not drawn)	13	5	11	7	-7
O=C1NC(c2ccco2)Nc2sc3c(c21)CCN(Cc1ccccc1)C3 (stereo not drawn)	59*	12	49	.	-13
CC(C)c1[nH]nc2c1C1(CCN(Cc3ccccc3)CC1)C(C#N)=C(N)O2	59*	1	50	21*	2
Cc1ccc(-c2nc3cnccn3c2Nc2c(C)cccc2C)o1	-47	4	-3	47*	-14
CCN(CC)CCCC(C)Nc1c2ccc(Cl)cc2nc2ccc(OC)cc12 (stereo not drawn)	85*	.	12	.	.
Cc1onc(-c2c(Cl)cccc2Cl)c1C(=O)NCC1CCCO1 (stereo not drawn)	3	1	-1	-3	0
Cn1c(=O)c(C(=O)COC(=O)c2cc(-c3ccco3)nc3ccccc23)c(N)n(CC2CC2)c1=O	-13	51*	-4	2	-10
COCCCNC(=O)C(C#N)c1nc2ccccc2nc1N1CCN(Cc2ccccc2)CC1 (stereo not drawn)	24	-17	24	?	-8
CCN(CC)c1ccc2c(C)c(CO)c(=O)oc2c1	86*	+	21	132*	-14
COc1ccc(CN(C)C(=O)c2cccc(Oc3ccccc3)c2)c(OC)c1OC	.	.	.	-2	.
N#C/C(=C\c1c(N2CCN(c3ccccc3)CC2)nc2ccccn2c1=O)C(N)=O	.	.	.	0	.
O=C1CCCC2=C1C(c1ccc(Br)cc1)c1c([nH]c(=S)[nH]c1=O)N2 (stereo not drawn)	68*	0	46	3	-6
Cc1cccc(OCC(=O)Nc2ccc(NC(=O)c3ccco3)cc2)c1	.	.	.	1	.
O=C(N/N=C\C=C\c1ccc2c(c1)OCO2)C1COc2cc3ccccc3cc2O1 (stereo not drawn)	2	4	1	19*	-8
Cc1cc(C)c(S(=O)(=O)N2CCN(S(=O)(=O)N3CCOCC3)CC2)c(C)c1	.	.	.	1	.
Cc1ccc2nc(-c3ccc(NC(=O)C4CCCO4)cc3)[nH]c2c1 (stereo not drawn)	4	11	0	1	-24
O=C(CCn1ccc2cc(S(=O)(=O)N3CCCC3)ccc21)NCc1cccc(F)c1	.	.	.	-1	.
O=C(O)c1cccc(-n2cccc2/C=C2/NC(=O)N(c3cccc(Cl)c3)C2=O)c1	29	47	20	0	1
O=C(NC(NNc1ccc([N+](=O)[O-])cc1)(C(F)(F)F)C(F)(F)F)c1ccccc1Cl	-7	-1	-1	23*	-14
COc1ccc(C2C(C#N)=C(N)Oc3c2sc2nc(C)cc(C)c32)cc1 (stereo not drawn)	-18	-5	-8	2	-22
O=C(NC1CCCN(CCc2ccccc2)C1)C1CCCC1 (stereo not drawn)	.	.	.	1	.
